Assay outcomes: PubChem BioAssay, The Scripps Research Institute Molecular Screening Center
This is a sample that favours compounds with a hit; in the whole collection about 1.9% have one here.
CHRM5 antagonist = antagonists of human muscarinic M5 receptor (CHRM5) | P08912 | CHO-hM5 cells, Fluo-8 calcium fluorescence, ACh EC80 | inhibition, % at 3 µM | actives 0.59% (n = 360,000) | AID 624040;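 active = inhibition above a per-plate cutoff, the mean of that plate's test compounds plus 3 SD, cut at about 27% in these data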
CHRM5 agonist = agonists of human muscarinic M5 receptor (CHRM5); activation, % at 3 µM; CHO-K1 hM5 cells, Fluo-8 calcium fluorescence; 0% DMSO wells, 100% maximal acetylcholine response; actives 0.19% (n = 360,000); P08912; AID 624037;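 active = activation above the run's mean over test compounds plus 3 SD, cut at about 23% in these data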;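 also: signal is peak over basal fluorescence ratio across the kinetic read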
CHRM4 PAM = CHRM4 positive allosteric modulation; P08173; CHO-K1 hM4/Gqi5, Fluo-8 calcium fluorescence, ACh EC20; 0% = ACh EC20, 100% = maximal ACh; activation, % at 3 µM; actives 0.4% (n = 360,000);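 active = activation above its plate's cutoff, the mean activation of sample wells plus 3 SD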
Target sequence (P08173 whole entry, looked up): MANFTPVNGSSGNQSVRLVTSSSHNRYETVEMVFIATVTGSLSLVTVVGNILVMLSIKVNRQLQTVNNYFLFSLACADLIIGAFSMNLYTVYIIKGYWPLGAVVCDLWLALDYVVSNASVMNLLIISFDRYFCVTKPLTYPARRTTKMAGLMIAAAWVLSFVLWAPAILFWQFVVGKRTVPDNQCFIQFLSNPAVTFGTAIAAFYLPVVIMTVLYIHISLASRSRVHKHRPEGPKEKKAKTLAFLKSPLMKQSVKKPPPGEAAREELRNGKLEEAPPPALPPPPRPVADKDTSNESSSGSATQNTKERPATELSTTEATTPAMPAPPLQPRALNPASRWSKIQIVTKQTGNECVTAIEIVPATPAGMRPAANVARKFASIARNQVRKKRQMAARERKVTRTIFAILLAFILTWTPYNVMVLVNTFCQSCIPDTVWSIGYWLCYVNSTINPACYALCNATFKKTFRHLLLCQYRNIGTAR
CHRM4 agonist = CHRM4 agonism in calcium assay; actives 0.14% (n = 360,000); activation, % at 3 µM; CHO-K1 hM4/Gqi5, Fluo-8 calcium fluorescence; vehicle 0%, full acetylcholine response 100%; P08173; AID 624127;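 active = activation above the run mean over all test wells plus 3 SD, cut at about 32% in these data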;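 also: peak over basal fluorescence ratio per well then scaled between controls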
M4 antag = antagonists of human muscarinic M4 receptor (CHRM4); CHO-hM4 cells, ACh EC80, Fluo-8 calcium fluorescence; inhibition, % at 3 µM; actives 0.73% (n = 360,000); AID 624125;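 active = inhibition above its plate's cutoff, the mean inhibition of sample wells plus 3 SD, cut at about 27% in these data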
CHRM5 PAM = potentiates acetylcholine response at human M5 receptor; P08912; CHO-K1 hM5, Fluo-8 calcium, ACh EC20 PAM; 0% = ACh EC20, 100% = ACh EC100; activation, % at 3 µM; actives 0.3% (n = 360,000); AID 624038;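 active = activation above the run cutoff, the mean activation of all test compounds plus 3 SD, cut at about 18% in these data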
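system = human M5 receptor in CHO-K1 cells | compound = one concentration, 3 µM final (nominal) | schedule = Post-acetylcholine fluorescence recording 140 s | signal = Fluo-8 calcium dye fluorescence, kinetic read | benchmarks = low control EC20 acetylcholine (0%), high control EC100 acetylcholine (100%) | repeats = singlicate, one well per test compound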
Of the large screens only hits and unclear results are named; the others gave an inactive call.

CN1C(=O)C(C)(C)c2cc(S(=O)(=O)N3CCC(C(=O)NCc4ccccc4Cl)CC3)ccc21	none
CC1CCN(CCCOc2ccc(OCc3ccccc3)cc2)CC1	none
O=C(c1ccc2c(=O)n3c(nc2c1)CCCCC3)N1CCN(c2ccccc2)CC1	none
CCC(=O)Nc1nc2c(c(=O)[nH]1)CCCC2	none
C(=C\c1ccccc1)/CN1CCN(C(c2cccs2)c2nnnn2C2CCCC2)CC1 (stereo not drawn)	CHRM5 antagonist 31
CC1CCN(c2c(NCC3CCC(C(=O)NC4CCCCCC4)CC3)c(=O)c2=O)CC1 (stereo not drawn)	M4 antag 30.7
CC(C)(C)c1cc(NC(=O)c2ccc(OC3CCCC3)cc2)no1	none
CCC(C)Sc1cccc(-c2nc3cnccn3c2NC2CCCCC2)c1 (stereo not drawn)	M4 antag 26.4
CC1CC(C)CN(S(=O)(=O)c2ccc(NC(=O)[C@@H]3CCCN3C(=O)c3cccs3)cc2)C1 (stereo partly drawn)	M4 antag 28.2
COc1cc(/C=C2\SC(=S)N(CCC(=O)Nc3cccc(O)c3)C2=O)cc(OC)c1OC	CHRM5 antagonist 27
CCN(CC)CCOCCOC(=O)C1(c2ccccc2)CCCC1	CHRM5 antagonist 95.8, M4 antag 90.8
O=C1C=CC2(O[C@H](c3ccccc3)[C@@H](c3ccccc3)O2)[C@H](Sc2ccccc2O)C1	M4 antag 57
COc1ccccc1N1CCN(S(=O)(=O)c2ccc3c(c2)oc(=O)n3C)CC1	CHRM5 antagonist 27
CCCCC(CC)CN=C(N)NC(N)=NCCCCCCN=C(N)NC(N)=NCC(CC)CCCC (stereo not drawn)	CHRM4 agonist 40, M4 antag 82
O=C(O)c1ccccc1COc1ccccc1Cl	none
N#CC1=C(N)OC(c2ccccc2)=C(C#N)C1c1ccc2c(c1)OCO2 (stereo not drawn)	none
CCN(CC)CCOC(=O)C1(c2ccc([N+](=O)[O-])cc2)CCCC1	CHRM5 antagonist 83.8, M4 antag 49.0
CC(=O)c1cc2c(cc1NC(=O)C1CCC1)OCO2	CHRM4 PAM 23.6
O=C(NC1(C(=O)O)CCCC1)c1ccccc1	CHRM4 PAM 16
COc1ccc(C(C(=O)NC2CCCC2)N(C(=O)c2snc(C(N)=O)c2N)c2cccc(O)c2)cc1 (stereo not drawn)	CHRM5 antagonist 27
CCN(CC)CCCNc1nc2cc(OC)c(OC)cc2c2nc(-c3ccccc3)nn12	CHRM4 PAM 17
CCOC(=O)CP(=O)(c1ccccc1)c1ccccc1	none
O=C(O)C1CCN(C(=O)CSc2nnc3ccccn23)CC1	none
NC(=O)c1nsc(C(=O)N(c2ccc3c(c2)OCO3)C(C(=O)NCC2CCCO2)c2ccc(F)cc2)c1N (stereo not drawn)	CHRM4 PAM 24, CHRM5 PAM 19
O=C(Cc1ccc(NC(=O)C2CCCN(C(=O)C3CCCCC3)C2)cc1)Nc1cccc(C(=O)N2CCCC2)c1 (stereo not drawn)	CHRM4 PAM 17.4
COc1ccccc1NC(=O)c1ccc(CSc2ccccc2)o1	none
N#CCC(=O)Nc1ccc(C(=O)OCC(=O)Nc2ccc3ccccc3c2)cc1	none
CCO[C@H]1OC(C(=O)NCc2ccccc2)=C[C@@H](c2ccc3c(c2)OCO3)[C@@H]1CCCO	CHRM5 agonist 24.7
CCOC(=O)C1(C)CCN1C(=O)c1cc2ccccc2s1 (stereo not drawn)	none
CCN(CC)CCC(=O)N1c2ccccc2Sc2ccc(NC(=O)OC)cc21	none
CN(C)CC/C=C1/c2ccccc2Sc2c(O)cc(Cl)cc21	CHRM5 antagonist 98, M4 antag 50
Cc1nc(N2CCN(C(=O)c3ccco3)CC2)nc2c1C(=O)CCC2	none
CCCc1c(C(=O)N/N=C(\C)c2ccccn2)nnn1-c1nonc1N	none
Nc1[nH]nc2nc(N3CCCC3)nc(-c3ccccc3)c12	CHRM5 PAM 25
O=C(O)C1CCCCC1C(=O)NCc1ccc(F)cc1 (stereo not drawn)	CHRM4 PAM 33.7
COC(=O)C1=C(C)N(CCc2ccc(OC)c(OC)c2)C(=O)C1	CHRM5 PAM 27.9
C[C@H]1CN(CCc2ccccc2)C(=O)[C@@H]1CC(=O)NCc1ccccc1	none
C(=C\c1ccccc1)/CN1CCN(C(c2cccs2)c2nnnn2Cc2ccccc2)CC1 (stereo not drawn)	none
Clc1ccc(OCCN2CCN(c3ncnc4sccc34)CC2)cc1	CHRM5 antagonist 32.7, M4 antag 35.3
Cc1nc2ccccn2c1-c1csc(Nc2cccc(O)c2)n1	none
O=C1C2C3C=CC(CC3)C2C(=O)N1c1ccccc1 (stereo not drawn)	none
COCCCNC(=O)c1cn(Cc2c(F)cccc2Cl)nn1	CHRM5 PAM 30.4
O=C1C=C(c2ccc3ncccc3c2)C[C@@H](c2ccc3c(c2)OCO3)C1	none
O=C1NC[C@@H](c2ccccc2)OC(=O)[C@H](Cc2ccc(F)cc2)C/C=C\C[C@@H]1CC(=O)N(CCO)Cc1ccccc1	M4 antag 27
CC(=O)/C(C(=N)N1CCN(C(c2ccccc2)c2ccccc2)CC1)=C(\C)O	CHRM5 antagonist 83, M4 antag 91
Cn1c(=O)c2cc(NC(=O)NCCc3ccccc3)ccc2n1Cc1ccc(F)cc1	none
O=C(Cn1c(=O)oc2cc(S(=O)(=O)N3CCCCCC3)ccc21)NC1CCCCC1	CHRM4 PAM 17.5
CCN(CC)c1nc(C=Cc2ccc(N(C)C)cc2)c2nccnc2n1	CHRM5 antagonist 50, CHRM5 agonist 31, M4 antag 41
O=C1Nc2ccccc2-n2nnnc2C1N1CCN(c2ccc(C(F)(F)F)cc2[N+](=O)[O-])CC1 (stereo not drawn)	CHRM5 agonist 23.7
O=C(O)c1ccccc1Cc1ccc2c(c1)CCCC2	none
CCOC(=O)C1=C[C@@H](C2CCCC2)N(S(=O)(=O)c2ccc([N+](=O)[O-])cc2)[C@H]1c1ccccc1	M4 antag 39
CCCNC(=O)C1(C)CCN(C(=O)c2ccc3c(c2)CCO3)C1 (stereo not drawn)	none
COC(=O)c1sccc1S(=O)(=O)Nc1ccc(C(O)(C(F)(F)F)C(F)(F)F)cc1	CHRM5 agonist 69, CHRM4 agonist 133, M4 antag 63
Cc1cc(/C=C2\C(=N)N3N=C(S(C)(=O)=O)SC3=NC2=O)c(C)n1Cc1ccccc1	none
Cc1ccc(S(=O)(=O)n2cnc(C)c2)cc1	CHRM5 PAM 19.7
CCCC(C)C(=O)Nc1ncc(S(=O)(=O)c2ccc([N+](=O)[O-])cc2)s1 (stereo not drawn)	CHRM5 agonist 48.8, CHRM4 agonist 66.5
CCC(C)[C@H](NC(=O)N1CC(=O)Nc2ccccc21)C(=O)N1CCC[C@H]1C(=O)O (stereo partly drawn)	M4 antag 101
Cc1cccc(NC(=O)c2ccc(OCc3c(C)noc3C)cc2)c1	none
COc1cc(/C=C2\SC(=S)N(NC(=O)c3ccc(O)c(OC)c3)C2=O)ccc1O	CHRM5 agonist 25, CHRM4 agonist 35
O=C1[C@H](c2ccccc2)[C@@H](c2ccccc2)N1c1ccncc1	none
Cc1ccccc1CSc1nnc(-c2ccncc2)o1	none
OC1(C#CCCN2CCCCC2)c2ccccc2-c2ccccc21	CHRM5 antagonist 90, M4 antag 56
COC(=O)[C@H](Cc1c[nH]c2ccccc12)NC(=O)NCc1ccccc1	none
